According to ChEMBL document CHEMBL4823272 (Eur J Med Chem, 2021):
Activity calls are given as the source filed them. The calls are words filed in the database; no cut-off is given here.

What was measured:
[1] = biological target: T1, Amyloid-beta precursor protein (Homo sapiens, UniProt P05067); assay: Inhibition of human biotinylated amyloid beta (1 to 42) oligomerization measured after 1 hr by ELISA
Procedure, shortened: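 HFIP/TFA-treated biotinylated Aβ1-42 in DMSO/OFB buffer incubated with compound 1 h at room temperature, stopped with 0.3% Tween 20. Captured on NeutrAvidin-coated plates blocked with OFB-T (pH 7.50), 2 h at 150 rpm. Streptavidin-HRP 1:10,000 for 1 h, TMB/H₂O₂, stopped with 2% H₂SO₄, read at 450 nm. IC50 from 4-parameter logistic fit normalized to DMSO and Tween-20 controls.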

[2] = biological target: T1, Amyloid-beta precursor protein; assay: Inhibition of human amyloid beta (1 to 40) fibrillization at 100 uM measured every 15 mins by Thioflavin-T fluorescence assay relative to control
SIM-A9 [3] = assay: Anti-inflammatory activity in mouse SIM-A9 cells assessed as inhibition of LPS-induced IL-6 production at 2.7 uM measured after 24 hrs by ELISA; assay type: functional, cell-based
Procedure, shortened: (§1)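 SIM-A9 cells seeded 0.25 × 10⁶/well a day ahead, then given 5 ng/mL LPS with compound for 24 h. Supernatants assayed by sandwich ELISA: capture antibody 1:250, detection antibody 1:250, avidin-HRP, TMB, stop with 2 N H₂SO₄. Read at 450 nm, 570 nm correction. Mean ± SD, n = 3.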

SIM-A9 [4] = assay: Anti-inflammatory activity in mouse SIM-A9 cells assessed as inhibition of LPS-induced TNF-alpha production at 2.7 uM measured after 24 hrs by ELISA; assay type: functional, cell-based; procedure, shortened: as §1
SIM-A9 [5] = assay: Anti-inflammatory activity in LPS-stimulated mouse SIM-A9 cells assessed as downregulation of iNOS expression at 2.7 uM measured after 24 hrs by Western blot analysis; assay type: functional, cell-based
Procedure, shortened: (§2)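 SIM-A9 murine microglia in DMEM-F12 with 10% FBS and 5% horse serum, seeded 0.25 × 10⁶ cells/well one day before. Stimulated with 5 ng/mL LPS plus compound for 24 h. Cells lysed in RIPA with protease inhibitors, protein by Micro BCA. Equal protein on SDS-PAGE, PVDF transfer, probed with iNOS, COX-2 and tubulin antibodies (1:1000), HRP chemiluminescence.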

[6] = Drug concentration in CD-1 mouse brain at 5 mg/kg, po measured after 0.5 hrs by LC-MS/MS analysis; assay type: ADME, organism-based
Procedure, shortened: (§3)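 Male CD-1 mice dosed 5 mg/kg orally, n = 3 per time point. At 0.5 and 2.5 h, blood taken by cardiac puncture, then transcardial PBS perfusion. Brains homogenized in three volumes of PBS. Samples precipitated with cold acetonitrile, supernatant diluted with two volumes of 0.1% formic acid water, measured by LC-MS/MS. Brain/plasma ratio from these levels.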

[7] = Ratio of drug concentration in brain to plasma of CD-1 mouse at 5 mg/kg, po after 0.5 hrs; assay type: ADME, organism-based; details: read-out: BPR; procedure, shortened: as §3
[8] = Drug concentration in CD-1 mouse plasma at 5 mg/kg, po measured after 2.5 hrs by LC-MS/MS analysis; assay type: ADME, organism-based; procedure, shortened: as §3
[9] = Drug concentration in CD-1 mouse brain at 5 mg/kg, po measured after 2.5 hrs by LC-MS/MS analysis; assay type: ADME, organism-based; procedure, shortened: as §3
SIM-A9 [10] = assay: Anti-inflammatory activity in LPS-stimulated mouse SIM-A9 cells assessed as downregulation of COX-2 expression at 2.7 uM measured after 24 hrs by Western blot analysis; assay type: functional, cell-based; procedure, shortened: as §2
SIM-A9 [11] = assay: Induction of phagocytosis in LPS-stimulated mouse SIM-A9 cells assessed as increase in FITC signal measured after 24 hrs by FITC analysis; assay type: functional, cell-based
Procedure, shortened: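 SIM-A9 cells given LPS plus compound for 24 h, then FITC-labelled killed E. coli bioparticles at 0.125 mg/mL final for 1 h at 37 °C. Extracellular signal quenched with 0.4% trypan blue. Intracellular FITC read at Ex 494/Em 518. Mean ± SD.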

[12] = Drug concentration in CD-1 mouse plasma at 5 mg/kg, po measured after 0.5 hrs by LC-MS/MS analysis; assay type: ADME, organism-based; procedure, shortened: as §3
[13] = Ratio of drug concentration in brain to plasma of CD-1 mouse at 5 mg/kg, po after 2.5 hrs; assay type: ADME, organism-based; details: read-out: BPR; procedure, shortened: as §3
SIM-A9 [14] = assay: Anti-inflammatory activity in mouse SIM-A9 cells assessed as inhibition of LPS-induced NO production at 2.7 uM measured after 24 hrs by Griess reagent based assay; assay type: functional, cell-based
Procedure, shortened: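 SIM-A9 cells given 5 ng/mL LPS with compound for 24 h. Conditioned medium mixed with sulfanilamide, then N-naphthyl-ethylenediamine, 5–10 min dark at room temperature. Absorbance at 520–550 nm, NO quantified against a standard curve. n = 3.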

T1 sequence (P05067 whole entry): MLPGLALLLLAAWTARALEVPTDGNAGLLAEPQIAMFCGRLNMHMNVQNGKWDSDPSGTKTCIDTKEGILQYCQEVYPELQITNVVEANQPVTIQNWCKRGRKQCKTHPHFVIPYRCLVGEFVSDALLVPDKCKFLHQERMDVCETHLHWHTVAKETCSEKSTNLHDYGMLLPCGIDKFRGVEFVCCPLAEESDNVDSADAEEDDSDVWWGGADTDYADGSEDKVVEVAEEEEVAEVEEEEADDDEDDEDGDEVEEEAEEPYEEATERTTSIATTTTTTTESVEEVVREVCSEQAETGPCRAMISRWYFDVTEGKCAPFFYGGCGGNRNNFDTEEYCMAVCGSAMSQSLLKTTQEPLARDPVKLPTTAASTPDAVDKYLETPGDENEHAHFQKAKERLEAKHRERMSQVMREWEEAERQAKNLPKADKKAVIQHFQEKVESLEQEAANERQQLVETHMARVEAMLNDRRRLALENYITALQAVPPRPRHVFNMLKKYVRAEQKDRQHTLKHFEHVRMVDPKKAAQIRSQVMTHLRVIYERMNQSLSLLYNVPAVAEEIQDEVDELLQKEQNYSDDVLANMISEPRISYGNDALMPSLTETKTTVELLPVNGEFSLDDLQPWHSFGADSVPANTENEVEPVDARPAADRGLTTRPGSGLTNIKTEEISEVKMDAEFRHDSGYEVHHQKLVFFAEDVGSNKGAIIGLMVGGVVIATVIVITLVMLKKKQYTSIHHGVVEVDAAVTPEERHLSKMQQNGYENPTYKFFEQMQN

| Compound | IC50 [1] | inhibition [2] | also measured |
| --- | --- | --- | --- |
| O=C(O)c1cc(S(=O)(=O)N2CCCCC2)c(Cl)cc1NCc1ccco1 | Not Active | 19.1% |  |
| CCNC(=O)c1cc(C(=O)O)c(NCc2ccco2)cc1Cl | Not Active | 24.6% |  |
| OC(c1ccc(Cl)cc1NCc1cscn1)C(F)(F)F (stereo not drawn) | Not Active | 27.9% |  |
| O=C(O)c1cc(S(=O)(=O)NC2CC2)c(Cl)cc1NCc1ccco1 | Not Active | 29.2% |  |
| O=C(O)c1ccc(F)cc1NCc1ccco1 |  | 12.4% |  |
| O=C(O)c1cc(S(=O)(=O)NCc2ccccc2)c(Cl)cc1NCc1ccco1 | Not Active | 11.8% |  |
| O=C(Nc1ccccc1)c1cc(C(=O)O)c(NCc2ccco2)cc1Cl | Not Active | 29.4% |  |
| CN(Cc1ccccc1)S(=O)(=O)c1cc(C(=O)O)c(NCc2ccco2)cc1Cl |  | inactive | Activity (SIM-A9 [3]): Active; Activity (SIM-A9 [4]): Active; Activity (SIM-A9 [5]): Active; concentration at 0.5 h [6]: 0.8 ng/g; Kp at 0.5 h [7]: 0.0008; concentration at 2.5 h [8]: 873 ng/mL; concentration at 2.5 h [9]: 0.1 ng/g; Activity (SIM-A9 [10]): Active; Activity (SIM-A9 [11]): Active; concentration at 0.5 h [12]: 1030 ng/mL |
| CNS(=O)(=O)c1cc(C(N)=O)c(NCc2ccco2)cc1Cl |  | inactive | Activity (SIM-A9 [3]): Active; Activity (SIM-A9 [4]): Active; Activity (SIM-A9 [5]): Active; concentration at 0.5 h [6]: 5.2 ng/g; Kp at 0.5 h [7]: 0.14; concentration at 2.5 h [8]: 29.3 ng/mL; concentration at 2.5 h [9]: 3.5 ng/g; Activity (SIM-A9 [10]): Active; Kp at 2.5 h [13]: 0.12; concentration at 0.5 h [12]: 38.2 ng/mL |
| OC(c1ccc(Br)cc1NCc1cscn1)C(F)(F)F (stereo not drawn) | Not Active | 33% | Activity (SIM-A9 [11]): Active |
| CC(NS(=O)(=O)c1cc(C(=O)O)c(NCc2ccco2)cc1Cl)c1ccccc1 (stereo not drawn) |  | 17.6% |  |
| O=C(O)c1cc(C(=O)N2CCCCC2)c(Cl)cc1NCc1ccco1 | Not Active | 11% |  |
| CNC(=O)c1cc(C(=O)O)c(NCc2ccco2)cc1Cl | Not Active | 19.1% |  |
| CN(C)S(=O)(=O)c1cc(C(=O)O)c(NCc2ccco2)cc1Cl |  | inactive |  |
| O=C(O)c1cc(S(=O)(=O)N2CCOCC2)c(Cl)cc1NCc1ccco1 |  | inactive |  |
| OC(c1ccc(Cl)cc1NCc1ccco1)C(F)(F)F (stereo not drawn) | Not Active | 60.7% | Activity (SIM-A9 [3]): Active; Activity (SIM-A9 [4]): Active; Activity (SIM-A9 [5]): Active; Activity (SIM-A9 [10]): Active; Activity (SIM-A9 [14]): Active |
| CNS(=O)(=O)c1cc(-c2noc(=O)[nH]2)c(NCc2ccco2)cc1Cl | Not Active | 20.2% |  |
| OC(c1ccc(Br)cc1NCc1ccco1)C(F)(F)F (stereo not drawn) | Not Active | 81.3% | Activity (SIM-A9 [3]): Active; Activity (SIM-A9 [4]): Active; Activity (SIM-A9 [5]): Active; Activity (SIM-A9 [10]): Active; Activity (SIM-A9 [14]): Active |
| CNS(=O)(=O)c1cc(C(=O)N(C)C)c(NCc2ccco2)cc1Cl |  | 25.2% | concentration at 0.5 h [6]: 61.1 ng/g; Kp at 0.5 h [7]: 0.2; concentration at 2.5 h [8]: 83.2 ng/mL; concentration at 2.5 h [9]: 18.5 ng/g; Activity (SIM-A9 [11]): Active; Kp at 2.5 h [13]: 0.22; concentration at 0.5 h [12]: 302 ng/mL |
| Cc1ccc(CNS(=O)(=O)c2cc(C(=O)O)c(NCc3ccco3)cc2Cl)cc1 | Not Active | inactive |  |

| Compound | IC50 [1] | inhibition [2] | also measured |
| --- | --- | --- | --- |
| O=C(O)c1cc(S(=O)(=O)NC2CCCCC2)c(Cl)cc1NCc1ccco1 |  | 11.3% |  |
| CCNS(=O)(=O)c1cc(C(=O)O)c(NCc2ccco2)cc1Cl |  | 21.3% |  |
| CNS(=O)(=O)c1cc(CO)c(NCc2ccco2)cc1Cl |  | 15% |  |
| CNS(=O)(=O)c1cc(-c2nnn[nH]2)c(NCc2ccco2)cc1Cl |  | 14.1% |  |
| CN(C)C(=O)c1cc(C(=O)O)c(NCc2ccco2)cc1Cl | Not Active | 18.4% |  |
| CNC(=O)c1cc(S(=O)(=O)NC)c(Cl)cc1NCc1ccco1 |  | inactive | Activity (SIM-A9 [11]): Active |
| O=C(O)c1cc(S(=O)(=O)Nc2ccccc2)c(Cl)cc1NCc1ccco1 |  | 17.4% |  |
| O=C(O)c1cc(S(=O)(=O)NCCc2ccccc2)c(Cl)cc1NCc1ccco1 | Not Active | inactive |  |
| COc1ccc(C(O)C(F)(F)F)c(NCc2cscn2)c1 (stereo not drawn) |  | 6.49% |  |
| NC(=O)c1cc(C(=O)O)c(NCc2ccco2)cc1Cl | Not Active | 32.4% |  |
| CNS(=O)(=O)c1cc(C(O)C(F)(F)F)c(NCc2ccco2)cc1Cl (stereo not drawn) | Not Active |  |  |
| O=C(O)c1ccc(Cl)cc1NCc1ccco1 | Not Active | 20.2% |  |
| CCCCCCNS(=O)(=O)c1cc(C(=O)O)c(NCc2ccco2)cc1Cl |  | 39.2% |  |
| COc1ccc(C(O)C(F)(F)F)c(NCc2ccco2)c1 (stereo not drawn) | Not Active | 36.8% |  |
| O=C(O)c1cc(C(=O)N2CCOCC2)c(Cl)cc1NCc1ccco1 | Not Active | 34% |  |
| NS(=O)(=O)c1cc(C(=O)O)c(NCc2ccco2)cc1Cl [FUROSEMIDE] | Not Active | 8.56% | concentration at 0.5 h [6]: 8.7 ng/g; Kp at 0.5 h [7]: 0.005; concentration at 2.5 h [8]: 1630 ng/mL; concentration at 2.5 h [9]: 7.8 ng/g; Kp at 2.5 h [13]: 0.005; concentration at 0.5 h [12]: 1730 ng/mL |
| CNS(=O)(=O)c1cc(C(=O)O)c(NCC2CCCO2)cc1Cl (stereo not drawn) |  | 17.5% | IC50 ([1]; read-out: IC50): 136 µM |
| CNS(=O)(=O)c1cc(C(=O)O)c(NCc2ccco2)cc1Cl |  | inactive | Activity (SIM-A9 [11]): Active |
| CNS(=O)(=O)c1cc(C(=O)OC)c(NCc2ccco2)cc1Cl |  | 27.1% |  |
| COc1ccc(CNS(=O)(=O)c2cc(C(=O)O)c(NCc3ccco3)cc2Cl)cc1 | Not Active | 27.8% |  |
